Assay outcomes: PubChem BioAssay, several laboratories
Most compounds without a hit are left out; they make up all but 3.9% or so of the library.
CRFR2-BP ag = agonists of human CRF-binding protein/CRF-R2 receptor complex. HEK293 CRF-R2/CRF-BP, calcium dye fluorescence (FLIPR); percent of saturating CRF peptide response. activation, % at 13.2 µM. 350,000 tested, 0.46% active;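 active means activation of at least 50%, plus an integration ratio under a set limit after plate pattern correction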
TMEM16A inh = blocks the mouse calcium-activated chloride channel TMEM16A; Q8BHY3; HEK293 TMEM16A/YFP iodide influx fluorescence, ionomycin; normalized B-score (activity score, 25-100; higher = stronger inhibition) at 10 µM; 310,000 tested, 1.2% active; AID 588511;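 active means ratio plate-corrected score three or more library SD toward inhibition, starting fluorescence score within five deviations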;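 further: score derived from kinetic fluorescence span divided by baseline fluorescence per well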
TAAR1 antagonist = antagonists of human TAAR1; AID 624466; Q96RJ0; CHO RD-HGA16 TAAR1, Fluo-8 calcium fluorescence, antagonist; 360,000 tested, 1.5% active; inhibition, % at 3 µM;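 active means inhibition above a per-plate cutoff, the mean inhibition of test compounds on that plate plus 3 SD, cut at about 49% in these data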
Target sequence (Q96RJ0 whole entry, looked up): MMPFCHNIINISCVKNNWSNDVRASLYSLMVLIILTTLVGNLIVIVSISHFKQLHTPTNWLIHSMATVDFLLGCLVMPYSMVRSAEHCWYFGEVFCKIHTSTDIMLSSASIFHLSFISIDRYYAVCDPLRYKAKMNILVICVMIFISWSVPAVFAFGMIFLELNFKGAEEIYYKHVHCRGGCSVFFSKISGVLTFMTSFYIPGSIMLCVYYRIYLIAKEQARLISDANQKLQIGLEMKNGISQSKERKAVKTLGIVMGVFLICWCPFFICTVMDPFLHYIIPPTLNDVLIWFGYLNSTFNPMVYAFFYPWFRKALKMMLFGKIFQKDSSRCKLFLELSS
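Assay system: CHO-derived RD-HGA16 cells stably expressing human TAAR1 plus Gα16. Timing: 140 s kinetic read after compound, 140 s after agonist. Technique: kinetic Fluo-8 calcium fluorescence measurement. Measure: % inhibition of agonist calcium response.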
TAAR1 ag = agonists of human TAAR1. activation, % at 3 µM. CHO RD-HGA16 TAAR1, Fluo-8 calcium fluorescence; vehicle wells 0%, saturating PEA agonist 100%. 360,000 tested, 0.99% active. Q96RJ0;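 active means activation above the mean activation of all test compounds in the run plus 3 SD, cut at about 38% in these data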
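System: CHO-derived RD-HGA16 cells with stable Gα16 and human TAAR1 / Times: 17-24 h plating, Fluo-8 75 min 37 °C, 30 min RT / Technique: calcium-sensitive Fluo-8 signal, excitation 470-495, emission 515-575 nm / Measure: % activation relative to PEA EC100 response / Benchmarks: DMSO and PEA EC100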
TMEM16A act = activators or potentiators of mouse TMEM16A chloride channel; Q8BHY3; HEK293 TMEM16A/YFP-H148Q/I152L, iodide quench fluorescence; stronger effect = lower value; B-score at 10 µM; 340,000 tested, 0.3% active; AID 623877;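 active means fluorescence-ratio B-score plate-corrected deviation score at least 3 library SD below zero, with starting fluorescence score within 5 deviations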;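 further: channel opened by trigger with iodide after compound preincubation; score built on the fluorescence ratio of max minus min over baseline; more negative score means more quench and so TMEM16A activation or potentiation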
CRFR2-BP antag = blocks CRF-induced signaling of the CRF-BP/CRF-R2 complex; HEK293 CRF-R2/CRF-BP, CRF-induced calcium fluorescence; inhibition, % at 11.8 µM; 350,000 tested, 0.59% active;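 active means inhibition of the ligand-induced calcium signal above about 50% at the single tested concentration, limit read from the data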
Hits are given with their value; - = inactive; . = not tested or not shown.

SMILES	CRFR2-BP ag	TMEM16A inh	TAAR1 antagonist	TAAR1 ag	TMEM16A act	CRFR2-BP antag
Cc1cc(C)c2c(N)c(C(=O)c3ccccc3Cl)sc2n1	-	-	-	-	-	-
CCN(CC)c1ccc(S(=O)(=O)N2CCOCC2)cc1NC(=O)COC(=O)/C=C/c1ccco1	-	.	54	-	-	-
c1ccc2c(c1)OCCOCCOCCOCCOCCOc1ccccc1OCCOCCOCCO2	60	-	-	-	-	99
CC1CCN(C(=O)c2[nH]cnc2C(=O)N[C@@H](C)C(=O)OC(C)(C)C)CC1	-	-	-	-	-	54.2
Cc1ccc(NC(=O)CSc2nc3ccccc3c(=O)n2CCCC(=O)NCCCN2CCOCC2)cc1	-	-	-	-	-	72
COc1cc(S(=O)(=O)N2CCN(C(=O)c3cccs3)CC2)ccc1NC(C)=O	-	.	-	-	.	-
Cc1nnc(NC(=O)C2c3ccccc3Oc3ccccc32)s1	-	-	-	-	-	-
Cc1cc(N2CC(C)OC(C)C2)nc2ccccc12 (stereo not given)	-	-	-	-	-	-
COc1ccc(OC2C(=O)N(c3cc(C)ccc3C)C2c2ccc(OC)c(OC)c2)cc1 (stereo not given)	-	-	-	-	-	51
O=C(NN1C(=O)C2C3C=CC(C3)C2C1=O)c1ccncc1 (stereo not given)	-	-	-	-	-	-
C[C@@H]1CN([C@@H](C)CO)C(=O)c2cc(-c3ccncc3)cnc2O[C@H]1CN(C)C(=O)c1cccc(F)c1	-	.	-	-	.	-
Clc1ccc2[nH]cc(-c3nnnn3-c3ccc4ccccc4c3)c2c1	-	-	49	-	-	-
O=C1c2cccc(NCCCNCCO)c2C(=O)c2cccc(NCCCNCCO)c21	-	.	-	-	-	-
COC(=O)c1cc(CNC(=O)CCCSc2ccccc2)ccc1OC	-	.	-	-	-	-
CCOC(=O)Cn1nc(-c2ccc(C)cc2)c2ccccc2c1=O	-	-	-	-	-	-
NC(=O)c1ccc(NCc2ccco2)c([N+](=O)[O-])c1	-	-	-	-	-	71.0
CN(c1ccccc1)S(=O)(=O)c1ccc2c(c1)oc(=O)n2C	-	-	-	-	-	59
CN1CCN(C(=O)/C(=C/c2ccccc2F)NC(=O)c2ccccc2)CC1	-	-	-	-	-	-
O=C(N/N=C/c1cccc(O)c1)c1ccc(COc2cccc3cccnc23)cc1	-	-	-	-	-	-
COCC(C)n1c(C)cc(C(=O)CSc2nnc(-c3ccco3)o2)c1C (stereo not given)	-	.	-	-	-	-
Cc1cc(C)cc(N(CC(=O)NCc2ccc(F)cc2)C(=O)c2snc(C(N)=O)c2N)c1	-	-	-	41	-	-
CCn1c(=O)c(C(=O)Nc2ncccc2O)c(O)c2ccccc21	-	-	-	-	-	-
CN(C(=O)COC(=O)c1ccc2c(=O)n3c(nc2c1)CCC3)C1CCS(=O)(=O)C1 (stereo not given)	-	-	-	-	-	-
CC1Cc2nc(SCC(=O)Nc3ccc4c(c3)OCO4)n(CCc3ccccc3)c(=O)c2S1 (stereo not given)	-	-	-	-	-5.2	-
Cc1nnsc1C(=O)N/N=C/c1ccc2ccccc2c1O	147	-	-	-	-	-
SMILES	CRFR2-BP ag	TMEM16A inh	TAAR1 antagonist	TAAR1 ag	TMEM16A act	CRFR2-BP antag
COC(=O)C1(CC2CC(c3ccccc3)=NO2)CCN(C(=O)OC(C)(C)C)CC1 (stereo not given)	-	25	-	-	-	-
Cc1cc(C(=O)CSc2nnnn2C)c(C)n1-c1ccc2c(c1)OCCO2	-	-	-	-	-	-
CN1CCN(CCCNC(=O)c2ccc(/C=C3/Sc4ccccc4N(Cc4cccc(Cl)c4)C3=O)cc2)CC1	-	.	57	-	-	-
CSc1nnc(-c2sc(-c3ccccc3)nc2C)n1C	-	-	-	-	-	55
COc1ccc(NC(=O)Nc2nc(C(N)Cc3ccc(C(F)(F)F)cc3)cs2)cc1 (stereo not given)	.	.	50	40	.	.
S=c1[nH]nc(-c2ccncc2)n1/N=C/C(Cl)=C\c1ccccc1	-	-	-	52.4	-	-
O=C(CCS(=O)(=O)c1ccccc1)Nc1ccc(-c2nc3ccccc3s2)cc1	-	-	-	-	-	-
CN(c1ccc(O)cc1)c1nc(-c2cccs2)cs1	-	25	-	-	-	-
CC1COCC(C)N1C1=C(Cl)C(=O)c2ccccc2C1=O (stereo not given)	-	.	-	41.0	-	-
COc1ccc(Cl)cc1Nc1nc(-c2sc(NC(=O)c3ccco3)nc2C)cs1	-	-	-	-	-	-
CN1CCN(CC(=O)Nc2ccc([N+](=O)[O-])cc2Br)CC1	-	-	-	-	-	-
COc1ccc(C(=O)CC(=O)C(=O)Nc2ccccc2Cl)cc1	-	-	-	-	-	-
N#C/C(=C(/O)c1ccc(F)cc1)c1nc2ccccc2s1	-	25	-	-	-	-
Cc1cc(C)n(-c2ccc(C(=O)Oc3ccc4c(c3)OCO4)cc2)n1	-	-	-	-	-	73
COc1c(F)c(F)c(C(=O)O)c(Nc2cccc(C)c2)c1F	-	-	-	-	-	-
COc1ccc(C)cc1NC(=O)C1CCCN1S(=O)(=O)c1ccccc1F (stereo not given)	-	.	-	-	-	-
CC(=O)Nc1ccc(S(=O)(=O)N[C@@H](C)C(=O)OCC(=O)NC2CCCC2)cc1	-	.	-	-	-	-
Oc1cccc(NC(=S)Nc2ccc(SC(F)F)cc2)c1	-	-	-	-	-	-
Cc1cc2oc(=O)cc(-c3ccccc3)c2c(C)c1-c1ccc(O)cc1	-	.	-	-	-	50
COc1cccc(C2CCCN2Cc2nc(-c3cnccn3)no2)c1 (stereo not given)	-	-	-	-	-	116
COc1ccc(OCc2cccc(C(=O)Nn3cc([N+](=O)[O-])cn3)c2)cc1	-	-	-	-	-	53
Cc1[nH]n2c(=O)cc(-c3ccc([N+](=O)[O-])cc3)nc2c1-c1ccccc1	-	-	-	-	-	-
O=C(c1cc(Br)c[nH]1)N1CCSCC1	-	-	-	-	-	-
CC1(C)CC(=O)C2=C(C1)Nc1ccccc1NC2	55	-	-	-	-	-
O=C(NCc1nc2ccccc2[nH]1)C1=C[C@@H](c2csc3ccccc23)C[C@@H](OCc2ccc(CO)cc2)O1	-	-	-	-	-	-
COc1ccc(C(CC(=O)O)N2C(=O)CCC2=O)cc1 (stereo not given)	-	-	-	-	-	-
